Published values of several laboratories.
Each line is one published result; the experiments were not run side by side.
Target: Serine/threonine-protein kinase BRSK1 (BRSK1, Homo sapiens, UniProt Q8TDC3)
One construct used (Q8TDC3 1-778): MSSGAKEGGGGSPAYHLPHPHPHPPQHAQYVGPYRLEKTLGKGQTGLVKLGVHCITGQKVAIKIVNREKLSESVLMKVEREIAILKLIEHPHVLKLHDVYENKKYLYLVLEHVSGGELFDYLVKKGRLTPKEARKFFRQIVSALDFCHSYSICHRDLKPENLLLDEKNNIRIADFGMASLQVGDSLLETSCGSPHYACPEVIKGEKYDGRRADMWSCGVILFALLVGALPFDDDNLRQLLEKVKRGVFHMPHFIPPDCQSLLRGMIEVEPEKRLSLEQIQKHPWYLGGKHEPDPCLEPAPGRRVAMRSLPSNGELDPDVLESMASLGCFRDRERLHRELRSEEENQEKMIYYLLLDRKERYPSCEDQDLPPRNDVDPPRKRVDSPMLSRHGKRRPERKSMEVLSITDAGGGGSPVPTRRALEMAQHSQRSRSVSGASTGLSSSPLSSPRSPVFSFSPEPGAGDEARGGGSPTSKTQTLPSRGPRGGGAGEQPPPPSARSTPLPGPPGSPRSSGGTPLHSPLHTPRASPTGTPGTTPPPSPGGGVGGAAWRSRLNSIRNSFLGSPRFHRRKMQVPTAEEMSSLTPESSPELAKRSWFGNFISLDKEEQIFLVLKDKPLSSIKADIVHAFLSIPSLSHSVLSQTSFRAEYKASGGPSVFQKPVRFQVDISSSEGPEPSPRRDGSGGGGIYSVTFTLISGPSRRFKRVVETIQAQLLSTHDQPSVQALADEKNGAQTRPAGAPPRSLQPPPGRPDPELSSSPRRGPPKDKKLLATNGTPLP

COc1cc2ncnc(Nc3ccc(F)c(Cl)c3)c2cc1OCCCN1CCOCC1  remaining signal (cell-free assay; 0.5 µM): 92.5%
FC(F)(F)Oc1cccc(-c2cnc3ccc(-c4ccncc4)nn23)c1  activity vs control (enzyme activity; inhibitor; radiometric; 1 µM): 103%
O=C(N1CCS(=O)(=O)CC1)N1C[C@H](c2ccc(OC(F)(F)F)cc2)C[C@H](c2nc(C3CC3)no2)C1  remaining binding (cell-free assay; competition with immobilised ligand; 1 µM): 100%
CNc1cccc2cc(C(=O)Nc3ccc(C(=O)O)cc3)c(=O)[nH]c12  inhibition (enzyme activity; inhibitor; 10 µM): 2.7%
CNC(=O)c1cc(Oc2ccc(NC(=O)Nc3ccc(Cl)c(C(F)(F)F)c3)cc2)ccn1  inhibition (enzyme activity; inhibitor; 10 µM): 20%
CC(=O)N1CCC(c2ccc(C(=O)NC(=N)N)cc2C(F)(F)F)CC1  remaining binding (cell-free assay; competition with immobilised ligand; 1 µM): 87%
Cc1ccc(Nc2nccc(N(C)c3ccc4c(C)n(C)nc4c3)n2)cc1S(N)(=O)=O  inhibition (enzyme activity; inhibitor; 0.3 µM): 18%
Cc1cc(C)c(-n2ccn3nc(-c4cccnc4)cc23)cc1NC(=O)c1cc(C#N)cc(S(F)(F)(F)(F)F)c1  remaining binding (cell-free assay; competition with immobilised ligand; 0.1 µM): 84%
Cc1cnc(NC2CCOCC2)nc1-n1cnc(C(=O)NC(CN)c2cc(F)cc(Cl)c2)c1 (stereo not drawn)  remaining activity (enzyme activity; inhibitor; radiometric; 1 µM): 77%
COc1cc2ncnc(Nc3ccc(Oc4ccccc4)c(C)c3C)c2cc1OC  inhibition (enzyme activity; inhibitor; 1 µM): 0%
CC(C)(C)c1nc(-c2cccc(NS(=O)(=O)c3c(F)cccc3F)c2F)c(-c2ccnc(N)n2)s1  remaining activity (enzyme activity; inhibitor; radiometric; 1 µM): 105%
Nc1nc(Nc2ccc(S(N)(=O)=O)cc2)nn1C(=O)c1c(F)cccc1F  remaining signal (cell-free assay; 0.5 µM): 49.2%
CCN(CC)CCNC(=O)c1c(C)[nH]c(/C=C2\C(=O)Nc3ccc(F)cc32)c1C  inhibition (enzyme activity; inhibitor; 10 µM): 82%
CCN(CC)c1ccc(C2=NNC(=O)CC2C)cc1[N+](=O)[O-] (stereo not drawn)  remaining activity (enzyme activity; inhibitor; 10 µM): 131%
CNC(=O)c1ccc(Nc2ncc(C(F)(F)F)c(NCc3nccnc3N(C)S(C)(=O)=O)n2)cc1  remaining binding (cell-free assay; competition with immobilised ligand; 0.1 µM): 100%
COc1cc(/C=C/C(=O)CC(=O)/C=C/c2ccc(O)c(OC)c2)ccc1O  activity vs control (enzyme activity; inhibitor; 1 µM): 92%
CC(C)(O)c1cncc(-c2nc3ccc(F)cc3n2C2CC2)c1  remaining binding (cell-free assay; competition with immobilised ligand; 1 µM): 100%
Oc1cccc(-c2nc(N3CCOCC3)c3oc4ncccc4c3n2)c1  remaining activity (enzyme activity; inhibitor; 10 µM): 109%
Cc1sc(C(=O)NC2COC2)cc1-n1cc(NC(=O)Nc2c(F)cccc2Cl)cn1  remaining activity (enzyme activity; inhibitor; 10 µM): 87.8%
Cc1ccc(C(=O)Nc2ccc(CN3CCN(C)CC3)c(C(F)(F)F)c2)cc1C#Cc1cnc2cccnn12  remaining activity (enzyme activity; inhibitor; 23.5 nM): 83%
Cc1nc(Cc2cccc(C(F)(F)F)c2)sc1-c1ccc(C(N)=O)nc1  remaining binding (cell-free assay; competition with immobilised ligand; 1 µM): 100%
Cn1c(=O)n(-c2ccc(C(C)(C)C#N)cc2)c2c3cc(-c4cnc5ccccc5c4)ccc3ncc21  remaining activity (enzyme activity; inhibitor; 10 µM): 85%
O=C(Nc1cnn(-c2csc(C(=O)NC3COC3)c2)c1)Nc1ccccc1Cl  remaining activity (enzyme activity; inhibitor; 5 µM): 85.5%
O=C(Nc1cccnn1)N1CCC(=Cc2cccc(Oc3ccc(C(F)(F)F)cn3)c2)CC1  remaining binding (cell-free assay; competition with immobilised ligand; 1 µM): 73%
Cc1cc(NC(=O)c2cccc3cc(-c4cccc5[nH]nc(N)c45)ccc23)ccc1F  activity vs control (enzyme activity; inhibitor; 0.1 µM): 123%
O=C1NC(=O)c2cc(Nc3ccc(F)cc3)c(Nc3ccc(F)cc3)cc21  remaining signal (cell-free assay; 0.5 µM): 94.3%
CN([C@@H]1CCc2c(CC(=O)O)c3ccccc3n2C1)S(=O)(=O)c1ccc(F)cc1  remaining binding (cell-free assay; competition with immobilised ligand; 1 µM): 100%
